What was measured:
[1] = Oral bioavailability in Sprague-Dawley rat at 10 mg/kg; type: ADME, organism-based; details: in vivo
Method in brief: (§1)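 Male Sprague-Dawley rats dosed 2 mg/kg iv in saline (0.5 mg/mL) and 10 mg/kg po in 0.5% MC/0.2% Tween80 (1.0 mg/mL); plasma and brain concentrations followed.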

Cytochrome P450 2C9 = Cytochrome P450 2C9 (Homo sapiens, UniProt P11712); assay: Inhibition of CYP2C9 (unknown origin) after 4 hrs; type: ADME
[2] = Drug metabolism in human plasma at 100 ng/ml after 4 hrs; type: ADME, cell-free; details: read-out: Drug metabolism
Method in brief: (§2)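 Compound spiked into blank plasma of human, mouse, rat, rabbit, macaque and dog at 100 ng/ml, then incubated in a 37 °C water bath for up to 4 h; percent metabolized reported.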

[3] = Cmax in Sprague-Dawley rat brain at 10 mg/kg, po; type: ADME, organism-based; parameters: dose 10 mg/kg, route oral
Method in brief: (§3)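 Oral PK at 10 mg/kg po in male OF1 mice (vehicle 5% DMSO/0.5% MC/0.2% Tween80, 1.0 mg/mL) and male Sprague-Dawley rats (vehicle 0.5% MC/0.2% Tween80, 1.0 mg/mL). Cmax and tmax taken from plasma and brain concentration–time profiles.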

[4] = AUC (0 to infinity) in Sprague-Dawley rat plasma at 10 mg/kg, po; type: ADME, organism-based; parameters: time infinity, dose 10 mg/kg, route oral
Method in brief: (§4)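 Single-dose PK; male OF1 mice and male Sprague-Dawley rats, 2 mg/kg iv and 10 mg/kg po. Mouse vehicles: iv 50% 1-methyl-2-pyrrolidinone in saline (1.0 mg/mL); po 5% DMSO/0.5% MC/0.2% Tween80 (1.0 mg/mL). Rat vehicles: iv saline (0.5 mg/mL); po 0.5% MC/0.2% Tween80 (1.0 mg/mL). Plasma and brain exposure read as AUC0-∞ and t1/2.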

Mus musculus [5] = assay: Toxicity in mouse assessed as effect on motility at 30 mg/kg, po; type: organism-based; parameters: dose 30 mg/kg, route oral; details: in vivo
Method in brief: (§5)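 Acute oral group toxicity in mice: behavioural side effects scored (social interaction, motility, preconvulsant signs, convulsions, tremor) after single po doses of 30 and 100 mg/kg.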

[6] = Inhibition of cytochrome P450 (unknown origin) by mechanism-based assay; type: ADME; details: human
[7] = AUC (0 to infinity) in Sprague-Dawley rat plasma at 2 mg/kg, iv; type: ADME, organism-based; parameters: time infinity, dose 2 mg/kg, route intravenous; method in brief: as §4
[8] = AUC (0 to infinity) in Sprague-Dawley rat brain at 10 mg/kg, po; type: ADME, organism-based; parameters: time infinity, dose 10 mg/kg, route oral; method in brief: as §4
Rattus norvegicus [9] = assay: Antidepression-like activity in po dosed rat assessed as decrease in immobility time by forced swimming test; type: functional
Method in brief: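 Rat forced-swim test, immobility time as read-out. Test agent given po in MC/0.6% + H2O at 1, 3 and 10 mg/kg; imipramine reference at 60 mg/kg po.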

Mus musculus [10] = assay: Toxicity in mouse assessed as effect on neurological activity at 10 to 30 mg/kg, po by Irwin test; type: organism-based; parameters: dose 10-30 mg/kg, route oral; details: in vivo
Method in brief: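 Irwin exploratory general behaviour study in male mice; single oral doses of 0, 10 and 30 mg/kg; behavioural, neurologic and autonomic effects observed.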

Mus musculus [11] = assay: Toxicity in mouse assessed as effect on preconvulsion at 30 mg/kg, po; type: organism-based; parameters: dose 30 mg/kg, route oral; details: in vivo; method in brief: as §5
[12] = Drug metabolism in rat plasma at 100 ng/ml after 4 hrs; type: ADME, cell-free; details: read-out: Drug metabolism; method in brief: as §2
[13] = Cmax in OF1 mouse plasma at 10 mg/kg, po; type: ADME, organism-based; parameters: dose 10 mg/kg, route oral; method in brief: as §3
[14] = Ratio of AUC (0 to infinity) in brain to plasma in Sprague-Dawley rat at 2 mg/kg, iv; type: ADME, organism-based; parameters: dose 2 mg/kg, route intravenous; details: brain and plasma, read-out: Ratio AUC
Rattus norvegicus [15] = assay: Plasma clearance in Sprague-Dawley rat at 2 mg/kg, iv; type: ADME, organism-based; parameters: dose 2 mg/kg, route intravenous; details: in vivo; method in brief: as §1
[16] = AUC (0 to infinity) in OF1 mouse plasma at 10 mg/kg, po; type: ADME, organism-based; parameters: time infinity, dose 10 mg/kg, route oral; method in brief: as §4
[17] = AUC (0 to infinity) in OF1 mouse brain at 2 mg/kg, iv; type: ADME, organism-based; parameters: time infinity, dose 2 mg/kg, route intravenous; method in brief: as §4
[18] = Mutagenic activity in micronucleus (unknown origin) at 5 to 950 ug/mL in absence of human liver microsomes; type: toxicity
Method in brief: (§6)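 In vitro micronucleus test; concentrations 5 to 950 µg/mL, run with and without metabolic activation by human liver microsomes.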

[19] = Drug metabolism in macaque plasma at 100 ng/ml after 4 hrs; type: ADME, cell-free; details: macaca, read-out: Drug metabolism; method in brief: as §2
[20] = Tmax in OF1 mouse brain at 10 mg/kg, po; type: ADME, organism-based; parameters: dose 10 mg/kg, route oral
Method in brief: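 Male OF1 mice given 2 mg/kg iv (50% 1-methyl-2-pyrrolidinone in saline, 1.0 mg/mL) and 10 mg/kg po (5% DMSO/0.5% MC/0.2% Tween80, 1.0 mg/mL); plasma and brain exposure measured; B/P ratio from iv AUC.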

[21] = target: Voltage-gated inwardly rectifying potassium channel KCNH2 (Homo sapiens, UniProt Q12809); assay: Inhibition of human ERG current transfected in CHO cells by patch clamp assay; type: cell-based
Sequence of Voltage-gated inwardly rectifying potassium channel KCNH2 (Q12809 whole entry): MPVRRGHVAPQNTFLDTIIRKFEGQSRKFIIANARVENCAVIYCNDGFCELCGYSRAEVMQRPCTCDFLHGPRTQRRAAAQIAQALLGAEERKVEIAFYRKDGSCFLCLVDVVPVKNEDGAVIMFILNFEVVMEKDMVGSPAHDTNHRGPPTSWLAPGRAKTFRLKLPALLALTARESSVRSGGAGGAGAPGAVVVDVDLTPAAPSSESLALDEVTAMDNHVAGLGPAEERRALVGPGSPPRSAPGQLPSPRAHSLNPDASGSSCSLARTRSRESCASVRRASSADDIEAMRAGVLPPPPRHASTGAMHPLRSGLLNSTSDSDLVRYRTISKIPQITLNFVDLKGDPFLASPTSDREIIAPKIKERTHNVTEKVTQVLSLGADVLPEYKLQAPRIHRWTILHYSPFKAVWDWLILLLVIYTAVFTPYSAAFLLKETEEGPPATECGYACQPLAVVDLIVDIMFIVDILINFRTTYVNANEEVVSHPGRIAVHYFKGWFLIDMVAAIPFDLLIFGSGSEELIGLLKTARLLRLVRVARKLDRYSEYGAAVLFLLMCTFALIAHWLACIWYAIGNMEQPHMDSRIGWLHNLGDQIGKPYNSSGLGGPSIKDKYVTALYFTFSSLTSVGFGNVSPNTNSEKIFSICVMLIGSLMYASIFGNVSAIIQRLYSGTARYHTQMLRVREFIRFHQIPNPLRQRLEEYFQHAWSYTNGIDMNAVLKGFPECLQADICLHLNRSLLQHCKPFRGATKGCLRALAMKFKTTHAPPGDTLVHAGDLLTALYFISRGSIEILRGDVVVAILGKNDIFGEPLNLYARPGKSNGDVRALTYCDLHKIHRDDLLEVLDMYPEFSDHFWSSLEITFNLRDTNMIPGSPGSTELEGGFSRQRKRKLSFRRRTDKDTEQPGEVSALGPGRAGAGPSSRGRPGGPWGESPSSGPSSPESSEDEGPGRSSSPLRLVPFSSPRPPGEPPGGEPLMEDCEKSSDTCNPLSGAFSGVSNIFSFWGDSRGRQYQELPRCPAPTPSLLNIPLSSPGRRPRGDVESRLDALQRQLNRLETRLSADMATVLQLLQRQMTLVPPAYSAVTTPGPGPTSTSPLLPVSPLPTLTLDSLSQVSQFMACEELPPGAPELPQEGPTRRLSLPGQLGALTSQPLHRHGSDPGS
Method in brief: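 Whole-cell patch clamp on CHO cells, hERG current; IC50 from n = 4.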

[22] = Cmax in Sprague-Dawley rat plasma at 10 mg/kg, po; type: ADME, organism-based; parameters: dose 10 mg/kg, route oral; method in brief: as §3
[23] = Drug metabolism in rabbit liver microsomes; type: ADME, Oryctolagus cuniculus, Microsome; details: read-out: Drug metabolism
[24] = Elimination half life in Sprague-Dawley rat plasma at 10 mg/kg, po; type: ADME, organism-based; parameters: dose 10 mg/kg, route oral; details: read-out: beta t1/2 (converted); method in brief: as §4
[25] = Therapeutic index, ratio for toxicity in mouse to ratio for antidepression-like activity in rat; details: in vivo, read-out: TI
[26] = Tmax in Sprague-Dawley rat brain at 10 mg/kg, po; type: ADME, organism-based; parameters: dose 10 mg/kg, route oral; method in brief: as §1
[27] = Mutagenic activity in micronucleus (unknown origin) at 5 to 950 ug/mL in presence of human liver microsomes; type: toxicity; method in brief: as §6
Salmonella typhimurium = assay: Genotoxicity in Salmonella typhimurium at 3 to 1000 ug/mL by Ames-2 test; type: toxicity, organism-based; details: salmonella enterica subsp. enterica serovar typhimurium
Method in brief: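 Ames II bacterial mutagenicity test over 3 to 1000 µg/mL.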

Cytochrome P450 2C19 = Cytochrome P450 2C19 (Homo sapiens, UniProt P33261); assay: Inhibition of CYP2C19 (unknown origin) after 4 hrs; type: ADME
Sequence of Cytochrome P450 2C19 (P33261 whole entry): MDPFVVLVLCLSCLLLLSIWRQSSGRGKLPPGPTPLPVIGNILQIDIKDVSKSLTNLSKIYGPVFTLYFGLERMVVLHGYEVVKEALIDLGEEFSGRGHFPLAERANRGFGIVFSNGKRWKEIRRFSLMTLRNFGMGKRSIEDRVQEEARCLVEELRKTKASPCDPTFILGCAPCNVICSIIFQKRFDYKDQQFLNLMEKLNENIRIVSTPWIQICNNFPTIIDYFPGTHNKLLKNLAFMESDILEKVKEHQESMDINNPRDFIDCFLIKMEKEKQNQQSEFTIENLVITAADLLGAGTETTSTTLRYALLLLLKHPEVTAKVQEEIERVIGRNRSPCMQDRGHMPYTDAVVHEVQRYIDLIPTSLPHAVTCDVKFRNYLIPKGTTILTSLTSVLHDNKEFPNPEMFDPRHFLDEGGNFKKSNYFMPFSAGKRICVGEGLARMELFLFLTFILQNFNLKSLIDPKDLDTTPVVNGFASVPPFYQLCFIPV

[28] = Drug metabolism in dog plasma at 100 ng/ml after 4 hrs; type: ADME, cell-free, Canis lupus familiaris; details: read-out: Drug metabolism; method in brief: as §2
[29] = Elimination half life in Sprague-Dawley rat brain at 10 mg/kg, po; type: ADME, organism-based; parameters: dose 10 mg/kg, route oral; details: read-out: beta t1/2 (converted); method in brief: as §4
[30] = Elimination half life in Sprague-Dawley rat plasma at 2 mg/kg, iv; type: ADME, organism-based; parameters: dose 2 mg/kg, route intravenous; details: read-out: beta t1/2 (converted); method in brief: as §4
[31] = Cmax in OF1 mouse brain at 10 mg/kg, po; type: ADME, organism-based; parameters: dose 10 mg/kg, route oral; method in brief: as §3
[32] = AUC (0 to infinity) in OF1 mouse plasma at 2 mg/kg, iv; type: ADME, organism-based; parameters: time infinity, dose 2 mg/kg, route intravenous; method in brief: as §4

Sequence of Cytochrome P450 2C9 (P11712 whole entry): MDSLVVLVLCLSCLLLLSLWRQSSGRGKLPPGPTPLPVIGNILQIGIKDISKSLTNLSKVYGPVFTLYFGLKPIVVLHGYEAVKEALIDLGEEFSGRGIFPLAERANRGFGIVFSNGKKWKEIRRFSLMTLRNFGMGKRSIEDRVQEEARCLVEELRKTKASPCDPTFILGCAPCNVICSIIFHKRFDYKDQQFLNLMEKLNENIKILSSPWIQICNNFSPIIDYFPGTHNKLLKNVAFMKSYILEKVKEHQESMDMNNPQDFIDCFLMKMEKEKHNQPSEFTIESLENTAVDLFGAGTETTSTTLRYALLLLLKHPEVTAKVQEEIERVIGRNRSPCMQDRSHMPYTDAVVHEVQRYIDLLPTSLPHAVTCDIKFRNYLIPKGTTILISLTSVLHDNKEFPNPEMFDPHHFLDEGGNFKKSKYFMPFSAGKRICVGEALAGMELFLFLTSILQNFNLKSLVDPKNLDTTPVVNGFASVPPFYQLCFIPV

## Cc1cc(N2CC[C@H](N3CCC[C@@H]3C)C2)ccc1NC(=O)c1c(C)noc1C
[1]
  bioavailability: 56%
Cytochrome P450 2C9
  IC50: > 100 µM
[2]
  metabolised at 4 h, 100 ng/ml: < 5%
[3]
  Cmax: 599 ng/mL
[4]
  AUC(0-inf): 3150 ng·h/mL
Mus musculus [5]
  Activity: Non-toxic
[6]
  inhibition (INH): Not Active
[7]
  AUC(0-inf): 1100 ng·h/mL
[8]
  AUC(0-inf): 3400 ng·h/mL
Rattus norvegicus [9]
  Activity: Dose-dependent effect
Rattus norvegicus [9]; read-out: MED
  minimal effective dose: 10 mg/kg
Mus musculus [10]
  Activity: Non-toxic
Mus musculus [11]
  Activity: Non-toxic
[12]
  metabolised at 4 h, 100 ng/ml: < 5%
[13]
  Cmax: 1680 ng/mL
[14]
  Kp: 1.1
Rattus norvegicus [15]
  clearance: 30 mL/min/kg
[16]
  AUC(0-inf): 1900 ng·h/mL
[17]
  AUC(0-inf): 1100 ng·h/mL
[18]
  Activity: Non-toxic
[19]
  metabolised at 4 h, 100 ng/ml: < 5%
[20]
  Tmax: 0.17 h
[21]
  IC50: 37 µM
[22]
  Cmax: 749 ng/mL
[23]
  metabolised: < 5%
[24]
  half-life: 7.8 h
[25]
  selectivity ratio: 3
[26]
  Tmax: 1 h
[27]
  Activity: Non-toxic
Salmonella typhimurium
  Activity: Non-toxic
Cytochrome P450 2C19
  IC50: > 100 µM
[28]
  metabolised at 4 h, 100 ng/ml: < 5%
[29]
  half-life: 9.4 h
[30]
  half-life: 1.2 h
[31]
  Cmax: 2620 ng/mL
[32]
  AUC(0-inf): 670 ng·h/mL
